Results from ChEMBL document CHEMBL3085657, “Preparation and in vitro photodynamic activities of folate-conjugated distyryl boron dipyrromethene based photosensitizers” (J Med Chem, 2013).

Assays:
[1] = Induction of singlet oxygen formation in DMF assessed as photodegradation of DPBF at 4 uM; type: physicochemical
Summary of the method: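 Singlet oxygen generation measured in DMF with 1,3-diphenylisobenzofuran as scavenger. Scavenger photodegradation followed as the fall in absorbance at 415 nm over time, with ZnPc as the reference.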

[2] = Cellular uptake in mitochondria of human KB cells overexpressing folate receptor at 1 uM after 24 hrs by mito-tracker green FM-based confocal microscopic analysis; type: ADME
Summary of the method: (§1)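 KB cells (about 1 × 10^5 on coverslips, overnight at 37 °C, 5% CO2) given conjugate at 1 μM in folic acid free medium for 24 h. Then 15 min with Lyso-Tracker Green DND 26 (4.0 μM in medium), Mito-Tracker Green FM (0.2 μM in medium) or ER-Tracker Green (1.0 μM in PBS). PBS rinse; confocal imaging with 488 nm argon and 633 nm He-Ne lasers.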

[3] = Cellular uptake in lysosome of human KB cells overexpressing folate receptor at 1 uM after 24 hrs by lyso-tracker DND 26-based confocal microscopic analysis; type: ADME, cell-based; summary of the method: as §1
[4] = Cellular uptake in endoplasmic reticulum of human KB cells overexpressing folate receptor at 1 uM after 24 hrs by ER-tracker green based-confocal microscopic analysis; type: ADME, cell-based; summary of the method: as §1
[5] = Ratio of cellular uptake in human KB cells to human MCF7 cells at 5 uM after 24 hrs; type: ADME, cell-based; conditions: mcf7, 24 h
Summary of the method: (§2)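 KB or MCF-7 cells (about 2 × 10^5 on coverslips, overnight at 37 °C, 5% CO2) incubated 24 h with 5.0 μM conjugate in folic acid free medium. PBS rinse; inverted microscope with 630 nm excitation, emission collected above 660 nm. Mean intracellular fluorescence from 24 cells per sample (mean ± SD), compared between the two lines.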

MCF7 [6] = assay: Cellular uptake in human MCF7 cells expressing low level of folate receptor at 5 uM after 24 hrs by bright field microscopy-based fluorescence assay; type: ADME, cell-based; conditions: mcf7, 24 h; summary of the method: as §2
KB [7] = assay: Cellular uptake in human KB cells overexpressing folate receptor at 5 uM after 24 hrs by bright field microscopy-based fluorescence assay; type: ADME, cell-based; summary of the method: as §2
KB [8] = assay: Cellular uptake in human KB cells overexpressing folate receptor at 1 uM after 24 hrs by bright field microscopy-based fluorescence assay; type: ADME, cell-based
Summary of the method: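 About 2 × 10^5 KB cells grown overnight on coverslips, then exposed to conjugate (1.0 μM) in folic acid free medium for 24 h at 37 °C. PBS rinse; confocal imaging with 633 nm He-Ne excitation and emission collected at 650−750 nm. Mean intracellular fluorescence taken over 50 cells per sample, reported as mean ± SD.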

KB [9] = assay: Photocytotoxicity against human KB cells overexpressing folate receptor assessed as cell viability at IC50 incubated for 24 hrs followed by halogen light illumination measured after 20 mins by MTT assay in presence of free folic acid; type: functional
MCF7 [10] = assay: Selectivity ratio of IC50 for human MCF7 cells expressing low level of folate receptor to IC50 for human KB cells overexpressing folate receptor; type: functional
Summary of the method: (§3)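 Cells seeded at about 1 × 10^4 (KB) or 2 × 10^4 (MCF-7) per well, grown overnight, then exposed to serial dilutions in folic acid free RPMI 1640. Dilutions came from 1.6 mM DMF stocks taken to 80 μM with aqueous Tween 80. After PBS rinse and fresh medium, cells were illuminated (halogen lamp, λ > 610 nm, 40 mW cm−2, 20 min, 48 J cm−2) and kept overnight at 37 °C. Read by MTT (3 h) with SDS/isopropanol solubilisation and A540. Viability is relative to wells without compound; three experiments in quadruplicate, mean ± SEM.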

MCF7 [11] = assay: Photocytotoxicity against human MCF7 cells expressing low level of folate receptor assessed as cell viability incubated for 24 hrs followed by halogen light illumination measured after 20 mins by MTT assay; type: functional, cell-based; summary of the method: as §3
KB [12] = assay: Photocytotoxicity against human KB cells overexpressing folate receptor assessed as cell viability incubated for 24 hrs followed by halogen light illumination measured after 20 mins by MTT assay; type: functional, cell-based; summary of the method: as §3
MCF7 [13] = assay: Cytotoxicity against human MCF7 cells expressing low level of folate receptor assessed as cell viability at 80 uM after 24 hrs by MTT assay in absence of halogen light; type: cell-based; conditions: mcf7, 24 h
KB [14] = assay: Cytotoxicity against human KB cells overexpressing folate receptor assessed as cell viability at 80 uM after 24 hrs by MTT assay in absence of halogen light; type: cell-based

SMILES | Activity [1] | Drug uptake [2] | Drug uptake [3] | Drug uptake [4] | Ratio [5] | Drug uptake (MCF7 [6]) | Drug uptake (KB [7]) | Drug uptake (KB [8]) | Activity (KB [9]) [%] | Ratio IC50 (MCF7 [10]) | IC50 (MCF7 [11]) [nM] | IC50 (KB [12]) [nM] | Activity (MCF7 [13]) | Activity (KB [14])
COCCOCCOCCOc1ccc(/C=C/C2=[N+]3C(=C(c4ccc(OCc5cn(CCOCCOCCNC(=O)CC[C@H](NC(=O)c6ccc(NCc7cnc8nc(N)[nH]c(=O)c8n7)cc6)C(=O)O)nn5)cc4)c4c(C)c(I)c(/C=C/c5ccc(OCCOCCOCCOC)cc5)n4[B-]3(F)F)C(C)=C2I)cc1 | Active | Not Active | Active | Active | 5 | Not Active | Active | Active | 94 | 43 | 2560 | 60 | Non-toxic | Non-toxic
COCCOCCOCCOc1ccc(/C=C/C2=[N+]3C(=C(c4ccc(OCCOCCOCCOCc5cn(CCOCCOCCNC(=O)CC[C@H](NC(=O)c6ccc(NCc7cnc8nc(N)[nH]c(=O)c8n7)cc6)C(=O)O)nn5)cc4)c4c(C)c(I)c(/C=C/c5ccc(OCCOCCOCCOC)cc5)n4[B-]3(F)F)C(C)=C2I)cc1 | Active | – | Active | Active | – | – | – | Active | – | 6 | 1000 | 180 | Non-toxic | Non-toxic
Nc1nc(=O)c2nc(CNc3ccc(C(=O)N[C@@H](CCC(=O)O)C(=O)O)cc3)cnc2[nH]1 [FOLIC ACID] | – | – | – | – | – | – | – | – | – | – | – | 500 | – | –
C#CCOCCOCCOCCOc1ccc(C2=C3C(C)=C(I)C(/C=C/c4ccc(OCCOCCOCCOC)cc4)=[N+]3[B-](F)(F)n3c(/C=C/c4ccc(OCCOCCOCCOC)cc4)c(I)c(C)c32)cc1 | – | – | – | – | – | – | – | – | – | 3 | 60 | 20 | – | –
